Bioassay records deposited in PubChem BioAssay by several laboratories.
Only some compounds are listed: those with a hit (about 5.1% of all), similar ones and a draw of the others.
STAT3 act-1: IL-6 driven STAT3 reporter potentiators, primary screen, U3A cells, luciferase, luminescence, MLSCN library | IL-6 STAT3-luciferase reporter; 100% = signal with IL-6 EC80 alone | 0.91% of 190,000 active | AID 871, 2007 | activation (% of control), % at 5.6 µM;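 active = activation above the screen-wide mean of compound activation plus 3 SD, cut at about 130% in these data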;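 also: 0% = background luminescence of wells with medium and substrate only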
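Material: STAT3-luciferase reporter U3A cells. Controls: IL-6-treated wells, 100% activation. Read-out: % activation versus median of IL-6-stimulated wells. Probe or stimulus: IL-6 stimulus at 33 ng/mL final. Timing: compound 1 h, then IL-6 6 h at 37 °C. Signal: reporter luminescence signal.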
NF-kB neuron act: activators of NF-kB expression in neurons, primary screen, cell-based, HTS; human neuronal cells, NF-kB reporter expression; active compounds read high; fold change at 12.5 µM; 1.6% of 190,000 active; AID 1239, 2008; in the data active = fold change above about 3.3
STAT3 blocker: IL-6 driven STAT3 reporter inhibitors, primary screen, U3A cells, luciferase, luminescence, MLSCN library | IL-6 STAT3-luciferase reporter; host cell line lacks STAT1 | inhibition, % at 5.5 µM | 0.89% of 190,000 active;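 active = inhibition above the mean inhibition across all screened compounds plus 3 SD, cut at about 44% in these data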;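 also: 0% = DMSO only wells and 100% = 100 µM nifuroxazide control wells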
STAT1 inh: STAT1 signaling inhibitors, primary screen, cell-based, HTS, luciferase reporter; NIH 3T3 STAT1-luciferase reporter, IFN-gamma, luminescence; inhibition, % at 5.5 µM; 0.35% of 200,000 active; AID 920, 2007;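 active = inhibition above a set limit, the mean inhibition across all tested compounds plus 3 SD, cut at about 34% in these data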;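 also: 0% = IFN-gamma with DMSO and 100% = IFN-gamma with 300 µM nifuroxazide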
APP 5'UTR act: activators of APP 5'UTR luciferase reporter, primary screen, SH-SY5Y cells | 1% of 190,000 active | activation, % at 2 µM | SH-SY5Y APP 5'UTR luciferase reporter, luminescence; zero percent = DMSO vehicle wells;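 active = activation above a set limit, based on mean plus 3 SD of controls, cut at about 140% in these data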
STAT1 act-1: STAT1 signaling activators, primary screen, cell-based, HTS, luciferase reporter | activation (% of control), % at 5.5 µM | 2.6% of 200,000 active | NIH 3T3 STAT1-luciferase reporter, IFN-gamma, luminescence; 100% = IFN-gamma alone, no compound;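 active = activation above the screen-wide mean activation plus 3 SD, cut at about 130% in these data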;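 also: raw ratio to IFN-gamma control signal so 100% means no change and 0% no light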
STAT3 act-2: STAT3 reporter potentiators, retest of hits, confirmation, U3A cells, luciferase, luminescence. shares compounds with STAT3 act-1. IL-6 potentiation; U3A cells lack STAT1; 100 means same as IL-6 alone. potentiation (% of control), % at 5.7 µM. 64% of 1,200 active;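 active = percent activation of the STAT3 luciferase reporter above a set limit taken from the earlier primary screen, cut at about 130% in these data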;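 also: 0% = background signal of medium plus substrate and 100% = median of IL-6 with DMSO wells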
NFkB act 2: NF-kB reporter activators in human cells, counter-screen for STAT3 activator project; shares compounds with STAT3 act-1; NF-kappaB reporter activation; activation (% of control), % at 5.7 µM; 11% of 1,200 active; in the data active = activation above about 120%;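 also: reporter induced by TNF-alpha stimulation; 100% = median of stimulated DMSO wells and 0% = no signal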
STAT1 act-2: STAT1 reporter activators, IFN-gamma induced, counter-screen for STAT3 activator project, cell-based, NIH 3T3, luciferase luminescence | shares compounds with STAT3 act-1 | NIH 3T3 STAT1-luciferase reporter | activation (% of control), % at 5.7 µM | 13% of 1,200 active;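 active = activation above the solvent-only control well mean plus 3 SD, set per screening run, cut at about 120% in these data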;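 also: 100% = IFN-gamma with DMSO median signal so 100% means no change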
* hit, by the source's call; x = not tested or not shown.

SMILES	STAT3 act-1	NF-kB neuron act	STAT3 blocker	STAT1 inh	APP 5'UTR act	STAT1 act-1	STAT3 act-2	NFkB act 2	STAT1 act-2
Cc1c(C(=O)NCc2cccnc2)oc2ccc(S(=O)(=O)N3CC(C)CC(C)C3)cc12 (stereo unspecified)	136*	1.1	-46	2	3	96	160*	102	102
CCOC(=O)c1c(NC(=O)C(C)N2CCN(S(=O)(=O)c3cccs3)CC2)sc2c1CCC(C)C2 (stereo unspecified)	96	1	6	-2	-1	102	x	x	x
Oc1ccccc1/C=N/Nc1cccc2cccnc12	162*	12*	-67	11	89	90	164*	98	93
CC(=O)Nc1ccccc1C(=O)C(=O)Nc1ccc(C(=O)NCC2CCCO2)cc1 (stereo unspecified)	93	1.2	10	-4	11	102	x	x	x
CCN(CC)c1ccc2cc(-c3nc(-c4ccc(OC)cc4)cs3)c(=O)oc2c1	93	1	10	2	10	99	x	x	x
Cn1c2ccc(F)cc2c2ncn(CCN3CCOCC3)c(=O)c21	97	1.1	6	-4	17	104	x	x	x
COc1nccnc1NS(=O)(=O)c1ccc(NC(=O)c2cccc(C)c2)cc1	108	1.1	-7	4	16	97	x	x	x
O=C/C(=C\Nc1ccccn1)c1nc2ccccc2o1	158*	0.81	-66	1	12	99	144*	114	100
C(=N\Nc1nc2ccccc2[nH]1)/c1ccncc1	107	1.1	-3	-30	10	128	x	x	x
COc1ccc(-c2cc(C(=O)N3CCN(Cc4ccccc4)CC3)no2)cc1OC	110	0.88	-5	-9	-1	107	x	x	x
COc1ccc2ncn(-c3ccccc3)c2c1	136*	0.79	-33	-8	-4	108	106	89	106
Cc1[nH]nc(SCC(=O)N(C)c2ccccc2)c1[N+](=O)[O-]	102	1	7	3	-2	96	x	x	x
CC1=NC(=O)C(N=Nc2cccc(O)c2)N1c1ccccc1 (stereo unspecified)	185*	4.2*	-89	-14	109	113	187*	105	120
C=CCn1c(COc2ccc(CC)cc2)nnc1SC/C(O)=C(\C#N)c1nc2ccccc2[nH]1	160*	0.76	-72	8	7	93	150*	102	89
CCOC(=O)c1cccnc1SCc1cc(=O)n2ccccc2n1	138*	1.1	-40	2	-7	98	129	103	96
CCCCn1c(N)c(N(CCC(C)C)C(=O)COC(=O)c2ccccc2)c(=O)[nH]c1=O	143*	0.92	-54	11	-5	88	148*	96	89
CCOc1ccc(CCNC(=O)Cn2cccc2C(=O)c2ccccc2C)cc1OCC	102	0.96	-2	0	-6	100	x	x	x
COc1cc(C(=O)Oc2ccccc2/C=N/NC(=O)c2ccc(C)c(Cl)c2)cc(OC)c1OC	93	0.92	4	-1	-50	101	x	x	x
CCNC(=O)CSc1nc(-c2ccc(F)cc2)cs1	92	1.8	17	-21	23	117	x	x	x
CCOC(=O)c1ccccc1Nc1cn(C(C)=O)c2ccccc12	149*	0.97	-49	11	6	90	156*	97	114
Cc1ccc(S(=O)(=O)N2CCC(=O)N(CCOC(=O)Nc3ccc(C)c(C)c3)CC2)cc1	91	1	8	-3	-9	103	x	x	x
O=C(O)CN1CCN(Cc2ccccc2F)C1=O	104	1.2	-4	-4	14	103	x	x	x
O=c1c2ccccc2nc(/C=C/c2c[nH]c3ccccc23)n1CCO	136*	0.58	-38	-18	76	115	136*	117	126*
Cc1ccc(-c2nc3ccccc3n3nnnc23)cc1	174*	2	-84	-5	82	101	185*	131*	148*
Nc1ccc(C2=Nc3cccc4cccc(c34)N2)cc1	158*	0.85	-71	-6	-1	105	163*	108	108
SMILES	STAT3 act-1	NF-kB neuron act	STAT3 blocker	STAT1 inh	APP 5'UTR act	STAT1 act-1	STAT3 act-2	NFkB act 2	STAT1 act-2
O=C(CSc1nc(C2CC2)nc2ccccc12)N1c2ccccc2Sc2ccc(C(F)(F)F)cc21	145*	0.97	-48	3	4	98	123	110	98
O=C(c1ccccc1)N1CCN2C(=O)c3ccccc3C12c1ccc(Cl)cc1 (stereo unspecified)	418*	1.8	-376	27	7	76	283*	112	75
CC1COc2ccccc2N1C(=O)c1ccc(Cl)nc1 (stereo unspecified)	145*	1.6	-38	2	13	98	136*	104	101
CC[n+]1ccc2cc(OC)c(OC)cc2c1Cc1ccc(OC)c(OC)c1	92	0.94	15	-7	10	106	x	x	x
Clc1ccccc1Cc1noc(CN2CCCCC2CCc2ccccn2)n1 (stereo unspecified)	95	1.1	11	5	-4	94	x	x	x
O=C(c1ccco1)c1coc2c1cc(O)c1ccccc12	161*	1.3	-65	-2	60	100	164*	104	101
COCCn1c(N)c(Sc2ccc([N+](=O)[O-])cc2)c(=O)[nH]c1=O	96	0.95	9	-10	9	107	x	x	x
CCOC(=O)c1c(C)nc(C)c(C(=O)OCC)c1-c1ccccc1	106	1	-1	-1	20	101	x	x	x
O=S(=O)(Nc1ccc2cn[nH]c2c1)c1ccc(Cl)s1	138*	1.1	-49	0	14	100	122	97	95
Cc1cc(Nc2ccccc2)n(C(=O)c2ccc(Cl)cc2)n1	140*	1.6	-46	-33	-7	123	127	114	133*
CC(=O)Nc1ccccc1-c1nn[nH]n1	151*	1	-56	9	-40	92	142*	111	100
CC(OC(=O)c1nc(-c2ccccc2)n(-c2ccccc2)n1)C(=O)Nc1cc(Cl)cc(Cl)c1 (stereo unspecified)	100	0.77	-5	-4	-18	103	x	x	x
